The source of these data is ChEMBL document CHEMBL1275343, “A diverse series of substituted benzenesulfonamides as aldose reductase inhibitors with antioxidant activity: design, synthesis, and in vitro activity” (J Med Chem, 2010).

Test [1] deals with T1, Aldo-keto reductase family 1 member A1 (Rattus norvegicus, UniProt P51635).
T1 sequence (P51635 whole entry): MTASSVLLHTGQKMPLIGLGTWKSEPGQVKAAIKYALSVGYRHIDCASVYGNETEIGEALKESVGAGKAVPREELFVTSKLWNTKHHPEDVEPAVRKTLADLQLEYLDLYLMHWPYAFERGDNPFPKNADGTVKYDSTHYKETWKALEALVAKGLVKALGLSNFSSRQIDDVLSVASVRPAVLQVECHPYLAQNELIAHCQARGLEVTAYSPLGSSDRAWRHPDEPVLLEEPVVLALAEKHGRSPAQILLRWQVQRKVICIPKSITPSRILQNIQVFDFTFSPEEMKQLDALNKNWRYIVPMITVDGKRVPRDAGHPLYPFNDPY
As to the kind of experiment: Inhibition of Fischer-344 rat kidney AK1A1.

Test [2] concerns the target T2, Aldo-keto reductase family 1 member A1 (Rattus norvegicus) (UniProt P51635).
T2 sequence (whole entry): T1 sequence (P51635 whole entry)
As to the kind of experiment: Inhibition of Fischer-344 rat kidney AK1A1 at 100 uM.

Test [3] deals with Aldo-keto reductase family 1 member B1 (Rattus norvegicus) (UniProt P07943). The experiment in a line: Inhibition of Fischer-344 rat lens ALR2 at 100 uM. It counts as tissue-based. The note with it: Lens of camera-type eye.
For test [4], the species on record is Rattus norvegicus. As to the kind of experiment: Selectivity ratio of IC50 for Fischer-344 rat kidney AK1A1 to IC50 for Fischer-344 rat lens ALR2. Format: tissue-based. The note with it: Lens of camera-type eye.
The species entered for test [5] is Rattus norvegicus. As to the kind of experiment: Selectivity ratio of inhibition of Fischer-344 rat lens ALR2sto inhibition of Fischer-344 rat kidney AK1A1 at 100 uM. It counts as tissue-based. To be noted: Lens of camera-type eye. A digest of the protocol: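 Ratio of % inhibition of rat lens ALR2 to % inhibition of rat kidney ALR1, each measured at 100 μM compound.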

Test [6] relates to Radical scavenging activity. As to the kind of experiment: Antioxidant activity assessed as DPPH radical scavenging activity after 270 mins by least-square analysis. Format: functional.
Test [7] deals with Radical scavenging activity. The experiment in a line: Antioxidant activity assessed as ratio of IC50 for DPPH radical scavenging activity to concentration of DPPH. Format: functional. A general note: DPPH is a stable violet radical that fades when it is reduced.
Test [8] is described as follows: DPPH radical scavenging activity assessed as initial rate of interaction at 0.2 mM. It counts as functional. A digest of the protocol: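 Equimolar compound and DPPH (0.2 mM each) in ethanol; initial rate estimated from the roughly linear absorbance decrease over the first 30 s. Triplicate.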
A short description of test [9]: Antioxidant activity in L-alpha-phosphatidylcholine dioleoyl liposome assessed as inhibition of AAPH-induced lipid peroxidation by LOOH assay. Format: functional. The essentials:
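Unilamellar DOPC liposomes (0.8 mM) peroxidized by aqueous-phase peroxyl radicals from thermal decomposition of AAPH; Trolox standard; lipid hydroperoxide (LOOH) quantified against a calibration curve.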

Test [10] addresses Aldo-keto reductase family 1 member B1 (Rattus norvegicus, UniProt P07943). The experiment in a line: Inhibition of Fischer-344 rat lens ALR2 by least-square analysis. Format: tissue-based, Lens of camera-type eye. The essentials:
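Lenses from Fischer-344 rats of both sexes as ALR2 source; NADPH oxidation followed spectrophotometrically. Five concentrations, IC50 by least-squares of linear portion of log(dose)-response curves (0.889<r²<0.994); triplicate.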

Test [11] addresses T3, Aldo-keto reductase family 1 member A1 (Homo sapiens, UniProt P14550).
T3 sequence (P14550 whole entry): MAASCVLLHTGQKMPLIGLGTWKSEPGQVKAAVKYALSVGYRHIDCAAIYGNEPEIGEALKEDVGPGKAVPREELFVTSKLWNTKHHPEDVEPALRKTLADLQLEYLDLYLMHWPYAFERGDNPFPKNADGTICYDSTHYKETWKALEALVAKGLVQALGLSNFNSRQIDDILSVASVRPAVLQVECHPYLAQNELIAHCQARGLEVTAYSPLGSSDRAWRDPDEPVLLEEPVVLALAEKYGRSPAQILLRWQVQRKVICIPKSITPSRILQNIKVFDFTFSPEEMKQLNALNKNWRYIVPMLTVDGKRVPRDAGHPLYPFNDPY
As to the kind of experiment: Inhibition of AK1A1.

One may read the IC50 as the concentration that inhibits the measured activity by half. Broadly, the inhibition is how much of the control response was suppressed. With `O=S(=O)(Nc1cc(F)c(O)c(F)c1)c1ccccc1`, the IC50 in [1] turned out to be 19.6 µM; in test [6], 49 µM; in [9], 95.9 µM. Moreover, the inhibition stood at 79.2% in test [2] and 71.3% in test [3]. Besides, the Ratio IC50 in the test filed under Rattus norvegicus [4] was found to be 0.6. Besides, in the test filed under Rattus norvegicus [5], the Selectivity ratio was determined as 0.89. Also, in test [7], the Ratio was found to be 0.25. The Activity in test [8] is 0.498 s⁻¹.
`CCNC(=O)Nc1ccc(S(=O)(=O)Nc2cc(F)c(O)c(F)c2)cc1`: the IC50 was 25.5 µM in [1], 37.8 µM in test [10], 51.6 µM in test [6] and 81.7 µM in [9]. The inhibition stood at 68.5% in test [2] and 63.6% in [3]. The Ratio IC50 in the test listed under Rattus norvegicus [4] worked out at 0.67. For the same compound, the Ratio in test [7] was 0.28. Further, the Activity in test [8] was found to be 0.859 s⁻¹.
With `O=C(Nc1ccc(S(=O)(=O)Nc2cc(F)c(O)c(F)c2)cc1)c1ccccc1`, the 50% inhibitory concentration (IC50) in test [1] is 6.9 µM; in test [10], 7.9 µM; in test [6], 49.7 µM; in test [9], 68.6 µM. In addition, the inhibition was 81.1% in test [2] and 87.7% in test [3]. In addition, the Ratio IC50 in the test filed under Rattus norvegicus [4] amounted to 0.87. Also, in [7], the Ratio was 0.25. In addition, the Activity in test [8] turned out to be 0.817 s⁻¹.
In the case of `O=S(=O)(NCc1nnn[nH]1)c1ccccc1`, the inhibition in test [2] was 19.9%; in test [3], 23.8%. Moreover, the Selectivity ratio in the test filed under Rattus norvegicus [5] is 1.2.
On to `O=C1NOC[C@H]1NS(=O)(=O)c1ccccc1`, for which the inhibition was determined as 22.4% in test [2] and 25.7% in [3]. Also, the Selectivity ratio in the test listed under Rattus norvegicus [5] came out at 1.15.
With `CS(=O)(=O)NC(=O)CNS(=O)(=O)c1ccccc1`, the inhibition in test [2] came out at 12.2%; in [3], 32.9%. In addition, the Selectivity ratio in the test listed under Rattus norvegicus [5] is 2.69.
`Nc1ccc(S(=O)(=O)N(Cc2ccc(Br)cc2F)c2cc(F)c(O)c(F)c2)cc1`: the IC50 came to 0.323 µM in [1], 0.397 µM in test [10], 61.9 µM in test [6] and 73.1 µM in test [9]. The inhibition in [2] is 95.3%; in test [3] it was 87.4%. In the test filed under Rattus norvegicus [4], the Ratio IC50 worked out at 0.81. In addition, in test [7], the Ratio worked out at 0.31. Further, the Activity in test [8] was found to be 0.977 s⁻¹.
In [11], `CCCC(CCC)C(=O)O` [VALPROIC ACID] yielded a 50% inhibitory concentration (IC50) of 50.1 µM.
Regarding `O=C1NOC[C@@H]1NS(=O)(=O)c1ccccc1`, the inhibition in [2] was 2.67%; in test [3], 48.9%. The compound further came in with an IC50 in test [10] of 71.2 µM. For the same compound, in the test listed under Rattus norvegicus [5], the Selectivity ratio was determined as 18.3.
Turning to `COc1ccc(C(=O)Nc2ccc(S(=O)(=O)Nc3cc(F)c(O)c(F)c3)cc2)cc1`, the IC50 in [1] came out at 12.4 µM; in [10], 12 µM; in test [6], 56.9 µM; in test [9] it was 70.7 µM. Moreover, the inhibition in test [2] is 71.7%; in [3] it was 77.9%. In the test listed under Rattus norvegicus [4], the Ratio IC50 came to 1.03. Besides, the Ratio in test [7] was found to be 0.26. In addition, the Activity in [8] amounted to 0.995 s⁻¹.
Take `Nc1ccc(S(=O)(=O)Nc2cc(F)c(O)c(F)c2)cc1`: the half-inhibitory concentration (IC50) in test [1] stood at 10.3 µM; in test [6] it was 44.7 µM; in test [9] it was 48.1 µM. Further, the results for the inhibition in [2] and in test [3] were 85.4% and 84.1%, respectively. Further, in the test listed under Rattus norvegicus [4], the Ratio IC50 was determined as 0.73. Besides, the Ratio in test [7] is 0.22. Also, the Activity in test [8] is 0.777 s⁻¹.
In the case of `O=[N+]([O-])c1ccc(S(=O)(=O)N(Cc2ccc(Br)cc2F)c2cc(F)c(O)c(F)c2)cc1`, the IC50 stood at 15.4 µM in test [1], 9 µM in test [10], 61.5 µM in test [6] and 61.8 µM in test [9]. Also, the inhibition is 69.8% in test [2] and 75.1% in test [3]. Besides, the Ratio IC50 in the test listed under Rattus norvegicus [4] was 1.71. For the same compound, in test [7], the Ratio stood at 0.31. In addition, in test [8], the Activity was 0.974 s⁻¹.
For the compound `O=S(=O)(c1ccccc1)N(Cc1ccc(Br)cc1F)c1cc(F)c(O)c(F)c1`, the concentration for half-maximal inhibition (IC50) in test [1] came out at 11.9 µM; in test [10] it was 5.7 µM; in test [6] it was 60.9 µM; in test [9], 66 µM. The results for the inhibition in test [2] and in test [3] were 69.2% and 74.6%, respectively. Further, the Ratio IC50 in the test listed under Rattus norvegicus [4] is 2.09. Further, the Ratio in [7] came out at 0.3. In addition, in test [8], the Activity is 1 s⁻¹.
With `COc1ccc(S(=O)(=O)Nc2cc(F)c(O)c(F)c2)cc1`, the IC50 stood at 23.8 µM in test [1], 45.2 µM in test [6] and 55.1 µM in test [9]. The inhibition in test [2] came to 83%; in [3], 79.5%. Also, the Ratio IC50 in the test filed under Rattus norvegicus [4] was 1.54. Besides, in test [7], the Ratio amounted to 0.23. Further, the Activity in [8] came out at 0.661 s⁻¹.
In the case of `O=S(=O)(Nc1cc(F)c(O)c(F)c1)c1ccc(-n2cccc2)cc1`, the half-inhibitory concentration (IC50) in test [1] came to 281 µM; in [10] it was 57.1 µM; in [6], 48.6 µM; in test [9], 97.1 µM. Also, the inhibition came out at 41.7% in [2] and 61.1% in test [3]. In addition, the Ratio IC50 in the test listed under Rattus norvegicus [4] came out at 4.92. The Ratio in [7] came to 0.24. Moreover, the Activity in [8] amounted to 0.489 s⁻¹.
For `O=S(=O)(c1ccccc1)N(c1cc(F)c(O)c(F)c1)S(=O)(=O)c1ccccc1`, the IC50 in test [1] turned out to be 9.7 µM; in test [10], 28.1 µM; in test [6] it was 63.2 µM; in [9], 139 µM. Further, the inhibition worked out at 93.8% in test [2] and 65.1% in test [3]. Further, the Ratio IC50 in the test filed under Rattus norvegicus [4] was determined as 0.35. Further, the Ratio in test [7] is 0.32. Further, the Activity in test [8] turned out to be 0.967 s⁻¹.
As for `O=S(=O)(Nc1cc(F)c(O)c(F)c1)c1ccc(C(F)(F)F)cc1`, the IC50 is 105 µM in test [1], 91.5 µM in [10], 45.1 µM in test [6] and 66 µM in test [9]. In addition, the figures for the inhibition in test [2] and in test [3] were 50.6% and 55.8%, respectively. Further, the Ratio IC50 in the test listed under Rattus norvegicus [4] is 1.15. The Ratio in test [7] came to 0.23. In addition, in test [8], the Activity is 0.49 s⁻¹.
As for `O=C(O)CNS(=O)(=O)c1ccccc1`, the inhibition in test [2] was found to be 30.5%; in test [3], 51.7%. In addition, 86.7 µM corresponded to half-maximal inhibition in [10] (IC50). Further, the Selectivity ratio in the test filed under Rattus norvegicus [5] came to 1.69.
Consider `O=S(=O)(Nc1nnn[nH]1)c1ccccc1`, for which the figures for the inhibition in test [2] and in test [3] were 21.7% and 44.8%, respectively. The Selectivity ratio in the test listed under Rattus norvegicus [5] was 2.06.
As for `Cc1c(C)c2c(c(C)c1O)CCC(C)(C(=O)O)O2` (centres undefined) [TROLOX], the IC50 worked out at 37 µM in test [6] and 93.5 µM in [9]. Moreover, in [7], the Ratio was 0.19. For the same compound, the Activity in [8] was determined as 1.81 s⁻¹.
For the compound `O=[N+]([O-])c1ccc(S(=O)(=O)Nc2cc(F)c(O)c(F)c2)cc1`, the half-maximal inhibitory concentration (IC50) in test [1] amounted to 133 µM; in test [6] it was 54.8 µM; in test [9], 45.7 µM. Also, the inhibition in [2] amounted to 55.7%; in test [3] it was 63.9%. In addition, the Ratio IC50 in the test listed under Rattus norvegicus [4] was determined as 2.99. In addition, the Ratio in test [7] is 0.27. Further, the Activity in test [8] was 0.465 s⁻¹.
